# T cruzi repl – blocks replication of Trypanosoma cruzi; T. cruzi beta-gal in NIH3T3, luminescence, 90 h; 300,000 tested, 1.4% active; inhibition, % (test concentration not listed);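 active = mean inhibition across valid replicates above about 55%, limit read from the data; inconclusive = mean below that limit but half or more replicates reach it; inactive = mean below it, under half of replicates reach it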;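 also: signal also drops with host cell toxicity which is not excluded here; 0% = plate median of DMSO wells and 100% = zero luminescence signal; higher percent means less beta-gal luminescence so fewer parasites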
#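 Incubation – ≥90 h infection period, 3 h prior cell attachment · System – NIH/3T3 fibroblasts plus reporter T. cruzi · Doses – compound pinned at 50 nL/well, DMSO · Read-out basis – percent inhibition of parasite-derived β-gal signal · Signal – luminescent β-galactosidase signal after 60 min lysis · Also added – 5000 T. cruzi trypomastigotes/well · Medium – Low-serum DMEM with 2% FBS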
# Dynein transport – dynein cargo transport inhibition; 3617.4 mouse cells, GR-EGFP nuclear translocation imaging; test concentration mostly 20 µM; stimulated with dexamethasone, 1 µM; hits give low values; z-score, hits read low; 220,000 tested, 0.47% active;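 active = plate z-score of nuclear minus cytoplasmic receptor signal below a set negative limit, without overly bright fluorescence or cell loss, cut at about -3.5 in these data, passing the limit was not always enough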;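 also: z-score of nuclear minus cytoplasmic ring GR-EGFP intensity difference per well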
#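 medium = tetracycline-free induction medium containing charcoal-stripped FBS | probe or stimulus = dexamethasone, 1.0 µM final | timing = 48 h induction, then 1 h compound, then 30 min agonist, 37 °C | detection = automated 10x imaging of fixed Hoechst-stained cells | read-out basis = nuclear versus cytoplasmic GR-EGFP signal, averaged per well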
# Lmaj promast – reduces viability of Leishmania major promastigotes. resazurin fluorescence viability. inhibition, % at 10 µM. 200,000 tested, 9% active. AID 1063; in the data active = inhibition above about 50%;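 also: promastigotes grown with compound for 44 hours at 28 °C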
# CHOP UPR activ – activators of apoptotic arm of unfolded protein response (CHOP); CHO-CHOP luciferase reporter, UPR activation, luminescence; percent of tunicamycin response over DMSO baseline; activation, % at 10 µM; 330,000 tested, 0.34% active;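 active = at 10 µM dose, activation of 40% or more, normalized to positive control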;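 also: 100% = tunicamycin at 10 µg/mL and 0% = DMSO alone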
#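 Test system: CHO-CHOP cells, stable luciferase reporter of PERK-eIF2a-CHOP signalling | Quantity: 500 CHO-CHOP cells per well | Buffer or medium: F12 plus 10% serum | Compound dosing: 10 µM single point, 0.5% DMSO | Schedule: 6 h compound treatment, 37 °C | Signal: Luciferase luminescence | Control set: Tunicamycin high control, DMSO low control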
# UPR XBP1 act – activators of adaptive arm of unfolded protein response (XBP1); CHO-XBP1 luciferase reporter, IRE1-XBP1 UPR activation, luminescence; percent of tunicamycin response, DMSO as zero; activation, % at 20 µM; 330,000 tested, 0.33% active; AID 463104;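 active = versus positive control, 20 µM dose yields 30% or more activation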;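 also: 100% = tunicamycin at 10 µg/mL and 0% = DMSO only wells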
#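 Signal: luciferase luminescence; Assay system: CHO-XBP1 luciferase reporter cells; Amount: one thousand reporter cells per well; Dosing: 20 µM single concentration, DMSO 1%; Benchmarks: high control tunicamycin 10 µg/mL final, low control DMSO vehicle only; Schedule: 6 h compound exposure at 37 °C, 5% CO2; Evaluation: percent activation relative to tunicamycin reference.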
# CHOP inh – blocks CHOP induction under ER stress | CHO-K1 CHOP-promoter luciferase, tunicamycin-induced, 15-18 h | inhibition, % at 10 µM | 220,000 tested, 3.8% active | AID 2732;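 active = compounds that reduced the stress-induced luciferase reporter signal by more than about 70% of percent inhibition, limit read from the data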;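 also: 0% = tunicamycin plus vehicle and 100% = wells without tunicamycin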
# Starred values were filed as active, the others as inactive; ? = inconclusive; / = no result given; ! = not confirmed by another sample. This excerpt belongs to a sample that is enriched for hits.
SMILES,T cruzi repl,Dynein transport,Lmaj promast,CHOP UPR activ,UPR XBP1 act,CHOP inh
NC(=O)c1[nH]cnc1N,58*!,/,/,2,-3,/
CNS(=O)(=O)c1cc(Nc2ncnc3sccc23)ccc1C,6,/,/,3,0,/
CC(C)c1ccc(CN2C(=O)NC3(CCCCCC3)C2=O)cc1,38,/,/,2,2,/
O=C(CN(c1ccc(F)cc1)S(=O)(=O)c1ccc2c(c1)OCCO2)NCc1ccccc1,-15,0.41,96*,2,-6,15
CCN1C/C(=C\c2cccc([N+](=O)[O-])c2)C(=O)/C(=C/c2cccc([N+](=O)[O-])c2)C1,/,-3.7*,100*,/,/,108*
CCN(CC)CC#CCC(OC)(c1ccccc1)c1ccccc1,20,0.14,55*,2,-3,-1
c1ccc(CN2CCN(c3nc4ccccc4c4ccccc34)CC2)cc1,23,-0.92,6,-1,-4,44
O=C(O)CCC(=O)N(Cc1cccnc1)Cc1cccc(F)c1,/,1.4,-7,-1,-3,17
CCOc1cc(/C=N/NC(=O)CSc2nncn2C)ccc1OCc1ccccc1,-2,0.57,-1,3,0,6
CCc1ccc(C(=O)N/N=C/c2cccc3ccccc23)nc1,11,0.57,21,6,3,79*
COc1ccc(-c2nc(-c3ccccn3)no2)cc1,12,-0.5,0,-10,-5,101*
COc1ccc(N2C(=O)C(Cl)=C(Nc3ccccc3OC)C2=O)cc1,-7,-0.26,-6,5,-1,-23
CCCC(=O)Nc1nc(C)c(-c2csc(Nc3ccc(Cl)cc3)n2)s1,33,1,24,2,-2,40
CCOC(=O)COc1ccc2nsnc2c1,-7,-1.1,-8,-1,-4,13
COc1n[nH]c(C(=O)Nc2nc3ccccc3s2)c1[N+](=O)[O-],3,-0.49,70*,1,0,4
COc1cc(C(=O)NC(=S)NNC(=O)c2cnccn2)cc(OC)c1OC,-18,0.34,100*,1,-1,68
O=C(CN(c1ccc(Cl)cc1)S(=O)(=O)c1ccccc1)N1CCN(c2ccccc2)CC1,21,0.27,2,-2,-4,73*
CC1CN(C(=O)CCC(=O)N2CCOCC2)c2ccccc2O1 (configuration not stated),-1,/,/,0,-2,/
O=C(CCN1CCN(c2ccccc2)CC1)N/N=C/c1ccc([N+](=O)[O-])o1,96*,-0.22,98*,-1,-2,4
CN(C)S(=O)(=O)c1ccc(C(=O)N2CCN(S(=O)(=O)c3cccs3)CC2)cc1,14,0.071,75*,-1,-2,8
COc1ccc(CNc2nc(-c3ccccc3)nc3ccccc23)cc1OC,22,/,/,0,1,/
COc1ccc(OC)c(S(=O)(=O)N2c3cc(F)ccc3CCC2C)c1 (configuration not stated),17,-0.92,100*,1,-6,7
O=C(Nc1ccccc1)C1=C[C@@H](C2CCCCC2)C[C@@H](OCCCCO)O1,2,-1.2,92*,3,-1,-7
CCn1c(CNc2cccc(Cl)c2)nnc1SCC(=O)OC1CCCCC1,-2,-0.56,-6,1,-1,72*
Oc1ccc(Br)cc1C=Nc1ccc(Cl)cc1,-18,0.33,12,1,2,8
SMILES,T cruzi repl,Dynein transport,Lmaj promast,CHOP UPR activ,UPR XBP1 act,CHOP inh
COc1cc(/C=N/NC(=O)c2cccnc2)ccc1OCC(=O)Nc1ccccc1Cl,4,0.062,-5,0,7,32
c1ccc2c(c1)CCN(c1nc3ccccc3n3cnnc13)C2,8,-0.42,0,0,6,70*
O=C(Nc1ccc(N2CCOCC2)cc1)c1cccc(S(=O)(=O)N2CCCCC2)c1,-12,-0.5,98*,-1,-4,22
COc1ccc(N2CCc3c(C)nc4c(OC)cccc4c32)cc1,20,-0.33,100*,1,3,14
Cc1nn(Cc2ccc(Cl)cc2Cl)c(Cl)c1/C=C/C(=O)OCC(=O)NCC(F)(F)F,10,-0.67,-6,-4,-4,77*
COc1ccc(S(=O)(=O)N2CCOCC2)cc1NC(=O)COC(=O)c1ccc([N+](=O)[O-])s1,/,/,/,1,1,/
CCC(C)NC(=O)c1c(N)n(/N=C/c2ccccn2)c2nc3ccccc3nc12 (configuration not stated),62*,0.92,5,5,5,37
Cn1c(=O)c2c(nc(NCCCN3CCOCC3)n2Cc2ccc(Cl)c(Cl)c2)n(C)c1=O,/,0.47,99*,/,/,/
O=C(NCc1ccco1)c1ccc(COc2ccccc2Cl)cc1,-5,1.6,1,-1,1,25
CSCC(C)N1CCC(CO)(CCCc2ccccc2)CC1 (configuration not stated),-6,0.35,91*,-1,0,-6
Cn1c(=O)c2nc(NCc3ccccc3)cnc2n(C)c1=O,-8,-0.78,1,-1,-4,-5
COc1ccccc1-c1cc(C(=O)NC2CCN(C)CC2)c2ccc(Cl)c(C)c2n1,59*,/,/,13,17,/
O=C(COC(=O)CNC(=O)c1sc2ccccc2c1Cl)NC1CCS(=O)(=O)C1 (configuration not stated),1,/,/,0,-2,/
CC(C)C(=O)NC(c1cccc([N+](=O)[O-])c1)c1ccc2cccnc2c1O (configuration not stated),45,/,/,7,0,/
CC(C)N1C(=O)S/C(=C/c2ccc(Sc3nc4ccccc4[nH]3)o2)C1=O,-19,-0.88,83*,7,-1,70*
COc1ccccc1/C=C/C(=O)Nc1cccnc1Cl,-15,/,/,5,0,/
CCn1c2ccc(OC)cc2c2nc3ccccc3nc21,1,-0.16,9,-2,12,39
COc1ccc(N2CCN(CC(O)COc3cc(C)cc(C)c3)CC2)cc1 (configuration not stated),-3,/,/,0,-6,/
CCC1(c2ccc(OC)cc2)NC(=O)N(CC(=O)c2ccc3c(c2)OCCO3)C1=O (configuration not stated),/,/,/,2,-3,/
COc1ccccc1NC(=O)C(=O)N/N=C/c1ccc([N+](=O)[O-])s1,62*,-0.44,100*,/,/,2
CC(=O)Oc1ccc(Cn2cnc3cc4ccccc4cc32)cc1,-7,0.26,58*,1,-3,36
COC(=O)c1ccccc1NC(=O)NC1CCN(Cc2ccccc2)CC1,-14,-0.37,-2,1,-1,7
CCOP(=O)(OCC)C(Nc1cccc(C(F)(F)F)c1)c1ccc(Br)cc1 (configuration not stated),24,-0.25,99*,/,/,35

# Screening results as filed in PubChem.
